Experimental data as given in ChEMBL document CHEMBL3124870, “Discovery and characterization of potent thiazoles versus methicillin- and vancomycin-resistant Staphylococcus aureus” (J Med Chem, 2014).
≈ marks a conversion by molar mass, not a printed value.

Legend:
[1] = Aqueous solubility of compound in phosphate buffer assessed as solubility limit after 2 hrs by turbidity analysis; format: physicochemical
Staphylococcus aureus [2] = experiment: Antibacterial activity against methicillin-resistant Staphylococcus aureus USA200 assessed as inhibition of visible growth by broth microdilution method; format: functional
Staphylococcus aureus [3] = experiment: Bactericidal activity against methicillin-resistant Staphylococcus aureus USA300 assessed as time required to complete elimination of bacteria by 3-log10 by time-kill assay; format: functional
Method in brief: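 Viable counts (CFU) followed over a 12-hour window; endpoint is a 3-log10 fall in CFU.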

Staphylococcus aureus [4] = experiment: Antibacterial activity against vancomycin-resistant Staphylococcus aureus assessed as inhibition of visible growth by broth microdilution method; format: functional
Staphylococcus aureus [5] = experiment: Antibacterial activity against methicillin-resistant Staphylococcus aureus USA1100 assessed as inhibition of visible growth by broth microdilution method; format: functional
Staphylococcus aureus [6] = experiment: Antibacterial activity against methicillin-resistant Staphylococcus aureus USA1000 assessed as inhibition of visible growth by broth microdilution method; format: functional
Staphylococcus aureus [7] = experiment: Antibacterial activity against methicillin-resistant Staphylococcus aureus USA800 assessed as inhibition of visible growth by broth microdilution method; format: functional
Staphylococcus aureus [8] = experiment: Antibacterial activity against methicillin-resistant Staphylococcus aureus USA700 assessed as inhibition of visible growth by broth microdilution method; format: functional
Staphylococcus aureus [9] = experiment: Antibacterial activity against methicillin-resistant Staphylococcus aureus USA500 assessed as inhibition of visible growth by broth microdilution method; format: functional
Staphylococcus aureus [10] = experiment: Antibacterial activity against methicillin-resistant Staphylococcus aureus USA300 assessed as inhibition of visible growth by broth microdilution method; format: functional
Staphylococcus aureus [11] = experiment: Antibacterial activity against methicillin-resistant Staphylococcus aureus USA100 assessed as inhibition of visible growth by broth microdilution method; format: functional
Staphylococcus aureus [12] = experiment: Antibacterial activity against methicillin-resistant Staphylococcus aureus NRS194 assessed as inhibition of visible growth by broth microdilution method; format: functional
Staphylococcus aureus [13] = experiment: Antibacterial activity against methicillin-resistant Staphylococcus aureus USA400 assessed as inhibition of visible growth by broth microdilution method; format: functional
Staphylococcus aureus [14] = experiment: Antibacterial activity against methicillin-resistant Staphylococcus aureus NRS119 assessed as inhibition of visible growth by broth microdilution method; format: functional
Staphylococcus aureus [15] = experiment: Antibacterial activity against methicillin-resistant Staphylococcus aureus NRS108 assessed as inhibition of visible growth by broth microdilution method; format: functional
Staphylococcus aureus [16] = experiment: Antibacterial activity against methicillin-resistant Staphylococcus aureus NRS107 assessed as inhibition of visible growth by broth microdilution method; format: functional
Staphylococcus aureus [17] = experiment: Antibacterial activity against vancomycin-intermediate Staphylococcus aureus LIM 3 assessed as inhibition of visible growth by broth microdilution method; format: functional
Staphylococcus aureus [18] = experiment: Antibacterial activity against vancomycin-intermediate Staphylococcus aureus HIP07256 assessed as inhibition of visible growth by broth microdilution method; format: functional
Staphylococcus aureus [19] = experiment: Antibacterial activity against vancomycin-intermediate Staphylococcus aureus ATCC 700699 assessed as inhibition of visible growth by broth microdilution method; format: functional
Staphylococcus aureus [20] = experiment: Antibacterial activity against methicillin-resistant Staphylococcus aureus ATCC 43300 assessed as inhibition of visible growth by broth microdilution method; format: functional
HeLa = experiment: Cytotoxicity against human HeLa cells assessed as cell viability at 11 ug/ml by MTS assay; format: cell-based
Liver microsome = experiment: Half life in human liver microsomes by LC-MS/MS analysis; format: ADME
MDCK [21] = experiment: Efflux ratio of apparent permeability from basolateral to apical side over apical to basolateral side in MDCK cells expressing MDR1 for 2 hrs by LC-MS/MS analysis; format: ADME, cell-based, Canis lupus familiaris; conditions: dog
Method in brief: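 Madin-Darby canine kidney cells transfected to overexpress MDR1 (P-glycoprotein 1). Apparent permeability (Papp, cm/sec) was measured in both the apical-to-basolateral and basolateral-to-apical directions. The efflux ratio was taken as Papp(B→A)/Papp(A→B).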

MDCK [22] = experiment: Apparent permeability from apical to basolateral side in MDCK cells expressing MDR1 for 2 hrs by LC-MS/MS analysis; format: ADME, cell-based, Canis lupus familiaris; conditions: dog
MDCK [23] = experiment: Apparent permeability from basolateral to apical side in MDCK cells expressing MDR1 for 2 hrs by LC-MS/MS analysis; format: ADME, cell-based, Canis lupus familiaris; conditions: dog
Caco-2 [24] = experiment: Efflux ratio of apparent permeability from basolateral to apical side over apical to basolateral side in human Caco2 cells at 10 microM for 2 hrs by LC-MS/MS analysis; format: ADME, cell-based; conditions: caco-2, 2 h
Method in brief: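 Caco-2 monolayer permeability was run under slightly acidic conditions, with the compound at 10 μM. Transfer was measured in the apical-to-basolateral and basolateral-to-apical directions. The efflux ratio was taken as B→A over A→B permeability.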

Caco-2 [25] = experiment: Apparent permeability across basolateral to apical to side in human Caco2 cells at 10 microM for 2 hrs by LC-MS/MS analysis; format: ADME, cell-based; conditions: caco-2, 2 h

Compound	solubility kinetic at 2 h [1]	MIC (Staphylococcus aureus [2])	MIC (Staphylococcus aureus [4])	MIC (Staphylococcus aureus [5])	MIC (Staphylococcus aureus [6])	MIC (Staphylococcus aureus [7])	MIC (Staphylococcus aureus [8])	MIC (Staphylococcus aureus [9])	MIC (Staphylococcus aureus [10])	MIC (Staphylococcus aureus [11])	MIC (Staphylococcus aureus [12])	MIC (Staphylococcus aureus [13])	MIC (Staphylococcus aureus [14])	MIC (Staphylococcus aureus [15])	MIC (Staphylococcus aureus [16])	MIC (Staphylococcus aureus [17])	MIC (Staphylococcus aureus [18])	MIC (Staphylococcus aureus [19])	MIC (Staphylococcus aureus [20])	Activity (HeLa)	further results
COC(=O)[C@H]1[C@H]2C[C@@H]3c4[nH]c5cc(OC)ccc5c4CCN3C[C@H]2C[C@@H](OC(=O)c2cc(OC)c(OC)c(OC)c2)[C@@H]1OC [RESERPINE]	31.3 µM (≈ 19.1 µg/mL)	–	–	–	–	–	–	–	–	–	–	–	–	–	–	–	–	–	–	–	–
CN[C@H](CC(C)C)C(=O)N[C@H]1C(=O)N[C@@H](CC(N)=O)C(=O)N[C@H]2C(=O)N[C@H]3C(=O)N[C@H](C(=O)N[C@H](C(=O)O)c4cc(O)cc(O)c4-c4cc3ccc4O)[C@H](O)c3ccc(c(Cl)c3)Oc3cc2cc(c3O[C@@H]2O[C@H](CO)[C@@H](O)[C@H](O)[C@H]2O[C@H]2C[C@](C)(N)[C@H](O)[C@H](C)O2)Oc2ccc(cc2Cl)[C@H]1O [VANCOMYCIN]	–	0.4 µg/mL (≈ 0.276 µM)	–	–	–	–	–	–	–	–	–	–	–	–	–	–	–	–	–	–	Time (Staphylococcus aureus [3]): 12 h
CCCCCCCc1ccc(-c2nc(C)c(/C(C)=N/NC(=N)N)s2)cc1	–	1.2 µg/mL (≈ 3.23 µM)	1.5 µg/mL (≈ 4.04 µM)	1.5 µg/mL (≈ 4.04 µM)	2.5 µg/mL (≈ 6.73 µM)	1.5 µg/mL (≈ 4.04 µM)	4 µg/mL (≈ 10.8 µM)	3 µg/mL (≈ 8.07 µM)	2.5 µg/mL (≈ 6.73 µM)	3 µg/mL (≈ 8.07 µM)	3 µg/mL (≈ 8.07 µM)	1.5 µg/mL (≈ 4.04 µM)	1.5 µg/mL (≈ 4.04 µM)	3 µg/mL (≈ 8.07 µM)	1 µg/mL (≈ 2.69 µM)	0.7 µg/mL (≈ 1.88 µM)	1.5 µg/mL (≈ 4.04 µM)	0.7 µg/mL (≈ 1.88 µM)	3 µg/mL (≈ 8.07 µM)	Non-toxic	–
CCCc1ccc(-c2nc(C)c(/C(C)=N/NC(=N)N)s2)cc1	–	1.9 µg/mL (≈ 6.02 µM)	1.2 µg/mL (≈ 3.8 µM)	1.6 µg/mL (≈ 5.07 µM)	1.6 µg/mL (≈ 5.07 µM)	1.9 µg/mL (≈ 6.02 µM)	1.2 µg/mL (≈ 3.8 µM)	1.9 µg/mL (≈ 6.02 µM)	1.2 µg/mL (≈ 3.8 µM)	1.6 µg/mL (≈ 5.07 µM)	1.9 µg/mL (≈ 6.02 µM)	1.2 µg/mL (≈ 3.8 µM)	1.9 µg/mL (≈ 6.02 µM)	1.2 µg/mL (≈ 3.8 µM)	1.2 µg/mL (≈ 3.8 µM)	1.6 µg/mL (≈ 5.07 µM)	1.9 µg/mL (≈ 6.02 µM)	1.9 µg/mL (≈ 6.02 µM)	1.2 µg/mL (≈ 3.8 µM)	Non-toxic	–
CCCCc1ccc(-c2nc(C)c(/C(C)=N/NC(=N)N)s2)cc1	62.6 µM (≈ 20.6 µg/mL)	2.8 µg/mL (≈ 8.5 µM)	1.4 µg/mL (≈ 4.25 µM)	2.8 µg/mL (≈ 8.5 µM)	1.4 µg/mL (≈ 4.25 µM)	2.3 µg/mL (≈ 6.98 µM)	1.8 µg/mL (≈ 5.46 µM)	1.4 µg/mL (≈ 4.25 µM)	1.4 µg/mL (≈ 4.25 µM)	5.5 µg/mL (≈ 16.7 µM)	1.4 µg/mL (≈ 4.25 µM)	1.4 µg/mL (≈ 4.25 µM)	1.4 µg/mL (≈ 4.25 µM)	1.4 µg/mL (≈ 4.25 µM)	1.4 µg/mL (≈ 4.25 µM)	1.4 µg/mL (≈ 4.25 µM)	1.4 µg/mL (≈ 4.25 µM)	1.4 µg/mL (≈ 4.25 µM)	2.8 µg/mL (≈ 8.5 µM)	Non-toxic	t1/2 (Liver microsome): 28.8 min; Ratio (MDCK [21]): 5; Papp (MDCK [22]): 0.7 ×10⁻⁶ cm/s; Papp (MDCK [23]): 3.6 ×10⁻⁶ cm/s; Ratio (Caco-2 [24]): > 2; Papp (Caco-2 [25]): 2.2 ×10⁻⁶ cm/s; Time (Staphylococcus aureus [3]): 2 h
C/C(=N\NC(=N)N)c1sc(-c2ccc3ccccc3c2)nc1C	–	2.6 µg/mL (≈ 8.04 µM)	–	–	–	–	2.6 µg/mL (≈ 8.04 µM)	2.6 µg/mL (≈ 8.04 µM)	–	–	1.9 µg/mL (≈ 5.87 µM)	–	3.8 µg/mL (≈ 11.7 µM)	1.9 µg/mL (≈ 5.87 µM)	1.9 µg/mL (≈ 5.87 µM)	–	2.6 µg/mL (≈ 8.04 µM)	3.2 µg/mL (≈ 9.89 µM)	3.8 µg/mL (≈ 11.7 µM)	Non-toxic	–
